Our source for the Activity and inhibition values is ChEMBL document CHEMBL5036371, “Steroid-Quinoline Hybrids for Disruption and Reversion of Protein Aggregation Processes” (ACS Med Chem Lett, 2022).

Data set [1] deals with Amyloid-beta precursor protein (Homo sapiens) (UniProt P05067). Kind of data set: Disaggregation of aggregated human amyloid beta (1 to 42) preformed fibrils in human SH-SY5Y cells assessed as decrease the number of foci to basal levels at 50 uM for 12 hrs by confocal microscopy relative to control. The data set is classed as cell-based. In short, it runs like this: (§1)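 SH-SY5Y cells were loaded for 16 h with preaggregated synthetic Aβ1–42, then given compound at 50 μM for a further 12 h in 0.5% EtOH vehicle. Cells were fixed, stained with Proteostat and imaged by confocal microscopy. Number and average area of aggregate foci per cell were scored over 10–20 fields, n = 2, about 370 cells per condition. Data are mean ± SD, unpaired t test.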

Data set [2] has as its target Heat shock protein beta-1 (Homo sapiens) (UniProt P04792). Briefly: Disaggregation of protein aggregates in human HeLa cells expressing HSP27:GFP assessed as number of HSP27:GFP foci per cell at 50 uM for 12 hr in presence of nilotinib by green fluorescent protein based confocal microscopy (rvb = 0.71). In a few lines:
(§2)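 Sensor HeLa cells (HSP27:GFP) were kept for 48 h with 5 μM nilotinib, and 50 μM compound was co-added for the final 12 h in 0.5% EtOH vehicle. Green foci per cell (count and mean area) were quantified by fluorescence microscopy. Data are mean ± SD, n = 4–10, about 4700 cells per condition. Comparison was against nilotinib alone by unpaired t test.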

Data set [3] shares this target. Briefly: Disaggregation of protein aggregates in human HeLa cells expressing HSP27:GFP assessed as HSP27:GFP foci area per cell cell at 50 uM for 12 hr in presence of nilotinib by green fluorescent protein based confocal microscopy (rvb = 0.71). In short, it runs like this:
as §2

The target of data set [4] is Amyloid-beta precursor protein (Homo sapiens) (UniProt P05067). Kind of data set: Disaggregation of aggregated huamn amyloid beta (1 to 42) fibrils in human SH-SY5Y cells assessed as decrease the area of foci to basal levels at 50 uM for 12 hour by confocal microscopy relative to control. The data set is classed as cell-based. In short, it runs like this: as §1
Data set [5] has the same target. Kind of data set: Inhibition of amyloid beta (1 to 42) (unknown origin) aggregation assessed as reduction in fluorescence intensity at 20 uM measured upto 30 h by thioflavin-T fluorescence assay. In a few lines:
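Aβ1–42 peptide (10 μM) fibrillation with 20 μM compound was followed over time by thioflavin-T fluorescence, with quercetin as positive control. Inhibition was judged from reduction of final fluorescence intensity.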

The test system of another data set is HeLa. Kind of data set: Cytotoxicity against human HeLa cells assessed as reduction in cell viability at 0.1 to 100 uM incubated for 24 to 48 hrs by Alamar blue colorimetric assay. Format: cell-based. As to conditions: dose lower 0.1 µM, time lower 24 hrs, dose upper 100 µM, time upper 48 hrs. In a few lines: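 Resazurin (alamarBlue) metabolic viability read-out in HeLa cells exposed for 24 and 48 h to 0.1, 1, 10, 50 and 100 μM compound.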
In general terms: Resazurin is reduced to fluorescent resorufin, in cell work by metabolically active cells.

Data set [6] concerns the target Heat shock protein beta-1 (Homo sapiens) (UniProt P04792). Kind of data set: Aggregation in human HeLa cells expressing HSP27:GFP protein in sensor assessed as HSP27:GFP foci area per cell at 5 uM incubated for 48 hrs by green fluorescent protein based confocal microscopy (rvb = 0.6). In short, it runs like this: (§3)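 HeLa cells stably expressing the HSP27:GFP aggregation sensor were exposed to 5 μM nilotinib for 48 h in 0.5% EtOH vehicle. Sensor relocalization to foci was imaged by fluorescence microscopy, and green foci number and average area per cell were scored. Data are mean ± SD, n = 4–10, about 4700 cells per condition, compared by unpaired Student's t test.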

The target is the same in data set [7]. Briefly: Aggregation in human HeLa cells expressing HSP27:GFP protein sensor assessed as number of HSP27:GFP foci per cell at 5 uM incubated for 48 hr by green fluorescent protein based confocal microscopy (rvb = 0.71). In a few lines: as §3

Structures are written as SMILES. Calls of active or inactive are those of the source. The rule behind the calls is not given here.

Sequence of Heat shock protein beta-1 (Homo sapiens) (P04792 whole entry): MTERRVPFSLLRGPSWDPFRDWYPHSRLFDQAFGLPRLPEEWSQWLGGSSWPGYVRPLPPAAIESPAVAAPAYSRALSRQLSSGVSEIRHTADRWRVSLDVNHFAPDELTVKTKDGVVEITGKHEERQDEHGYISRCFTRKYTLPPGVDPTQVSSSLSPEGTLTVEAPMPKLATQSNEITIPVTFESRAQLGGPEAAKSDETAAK
Sequence of Amyloid-beta precursor protein (Homo sapiens) (P05067 whole entry): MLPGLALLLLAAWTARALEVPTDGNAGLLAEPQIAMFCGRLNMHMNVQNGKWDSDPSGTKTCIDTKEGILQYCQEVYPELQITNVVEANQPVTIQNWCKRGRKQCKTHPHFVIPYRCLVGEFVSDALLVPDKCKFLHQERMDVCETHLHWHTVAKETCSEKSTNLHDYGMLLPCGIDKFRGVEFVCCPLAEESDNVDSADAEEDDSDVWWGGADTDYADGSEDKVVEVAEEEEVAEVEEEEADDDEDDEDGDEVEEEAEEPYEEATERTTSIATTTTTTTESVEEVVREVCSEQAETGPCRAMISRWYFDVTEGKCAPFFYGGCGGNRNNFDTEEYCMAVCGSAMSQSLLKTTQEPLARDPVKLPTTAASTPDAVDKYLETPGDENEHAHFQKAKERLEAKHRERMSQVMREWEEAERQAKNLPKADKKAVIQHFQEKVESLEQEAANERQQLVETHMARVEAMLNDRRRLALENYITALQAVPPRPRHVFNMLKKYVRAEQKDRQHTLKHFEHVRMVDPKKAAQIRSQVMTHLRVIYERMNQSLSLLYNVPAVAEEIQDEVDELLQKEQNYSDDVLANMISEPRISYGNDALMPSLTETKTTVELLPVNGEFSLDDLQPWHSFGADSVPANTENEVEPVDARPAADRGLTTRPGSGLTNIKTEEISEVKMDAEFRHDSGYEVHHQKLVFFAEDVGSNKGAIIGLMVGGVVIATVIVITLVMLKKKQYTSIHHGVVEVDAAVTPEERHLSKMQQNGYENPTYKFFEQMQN

Regarding `CC(C)CCC[C@@H](C)[C@H]1CC[C@H]2[C@@H]3CC=C4c5c(nc6ccc(Cl)cc6c5-c5ccccc5Cl)CC[C@]4(C)[C@H]3CC[C@]12C`, the outcome in data set [1] was Active. In addition, the results for the Activity (in data set [2]; in data set [3]; in the data set with HeLa) were 50%, 50% and “Non-Toxic”, respectively. In addition, the result in data set [4] was inactive. Further, the inhibition entry in data set [5] was “Active”.
`Cc1c2c(nc3ccccc13)CC[C@@]1(C)C2=CC[C@H]2[C@@H]3CC[C@H]([C@H](C)CCCC(C)C)[C@@]3(C)CC[C@@H]21`: the result in data set [1] was Active. The Activity in data set [2] is 50%; in data set [3], 50%; in the data set on HeLa, “Non-Toxic”. Further, the result in data set [4] was inactive. In addition, in data set [5], the inhibition entry is “Active”.
Consider `CC(C)CCC[C@@H](C)[C@H]1CC[C@H]2[C@@H]3CC=C4c5c(nc6ccc(Cl)cc6c5-c5ccccc5)CC[C@]4(C)[C@H]3CC[C@]12C`, for which, in data set [1], the result was inactive. For the same compound, the Activity is 50% in data set [2], 50% in data set [3] and “Non-Toxic” in the data set with HeLa. Moreover, the outcome in data set [4] was Active. In addition, the inhibition result in data set [5] was “inactive”.
Regarding `Cc1cn(-c2cc(NC(=O)c3ccc(C)c(Nc4nccc(-c5cccnc5)n4)c3)cc(C(F)(F)F)c2)cn1`, the figures for the Activity in data set [6] and in data set [7] were 7.5 um2 and 3.96, respectively.
As for `CC(C)CCC[C@@H](C)[C@H]1CC[C@H]2[C@@H]3CC=C4c5c(nc6ccccc6c5-c5ccccc5)CC[C@]4(C)[C@H]3CC[C@]12C`, in data set [1], the outcome was Active. Moreover, the Activity was 50% in data set [2], 50% in data set [3] and “Non-Toxic” with HeLa. Also, in data set [4], the outcome was inactive. Besides, the inhibition result in data set [5] is “inactive”.
